# Experimental data as given in ChEMBL document CHEMBL1136741, “Role of the glycopeptide framework in the antibacterial activity of hydrophobic derivatives of glycopeptide antibiotics” (2003).
# Tests used:
# Enterococcus faecium [1] = test: Antibacterial activity against glycopeptide resistant Enterococcus faecium 569 strain; type: functional
# Outline: (§1)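 MIC by broth microdilution in Mueller Hinton broth following NCCLS procedures. Compounds were dissolved in 10% DMSO in water, then diluted in broth. Final DMSO was 1.28% at 128 µg/mL antibiotic down to 0.0013% at 0.13 µg/mL. Repeat determinations were usually identical and always within 2-fold.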
# Enterococcus faecalis [2] = test: Antibacterial activity against glycopeptide resistant Enterococcus faecalis 560 strain; type: functional; outline: as §1
# [3] = test system: Staphylococcus epidermidis; test: Antibacterial activity against Staphylococcus epidermis 533 strain; type: functional
# Enterococcus faecium [4] = test: Antibacterial activity against glycopeptide susceptible Enterococcus faecium 568 strain; type: functional
# Outline: (§2)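 MIC by broth microdilution in Mueller Hinton broth following NCCLS procedures. Compounds dissolved in 10% DMSO in water, then diluted in broth; test range 128 to 0.13 µg/mL, final DMSO 1.28% to 0.0013% accordingly. Repeat determinations usually identical and always within 2-fold. Strain 533 is a clinical isolate; strain 602 is a clinical S. haemoliticus isolate.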
# Enterococcus faecalis [5] = test: Antibacterial activity against glycopeptide susceptible Enterococcus faecalis 559 strain; type: functional; outline: as §2
# [6] = test system: Staphylococcus haemolyticus; test: Antibacterial activity against Staphylococcus haemolyticus 602 strain
# Staphylococcus aureus [7] = test: Antibacterial activity against glycopeptide intermediate resistant Staphylococcus aureus 3798 strain; type: functional; outline: as §1
# Staphylococcus aureus [8] = test: Antibacterial activity against glycopeptide intermediate resistant Staphylococcus aureus 3797 strain; type: functional; outline: as §1
SMILES,MIC (Enterococcus faecium [1]) [µg/mL],MIC (Enterococcus faecalis [2]) [µg/mL],MIC [3] [µg/mL],MIC (Enterococcus faecium [4]) [µg/mL],MIC (Enterococcus faecalis [5]) [µg/mL],MIC [6] [µg/mL],MIC (Staphylococcus aureus [7]) [µg/mL],MIC (Staphylococcus aureus [8]) [µg/mL]
CCCCCCCCCCNC(=O)[C@H]1NC(=O)[C@H]2NC(=O)[C@H](NC(=O)[C@@H]3NC(=O)[C@H](CC(N)=O)NC(=O)[C@H](NC(=O)[C@@H](CC(C)C)NC)[C@H](O)c4ccc(c(Cl)c4)Oc4cc3cc(c4O[C@@H]3O[C@H](CO)[C@@H](O)[C@H](O)[C@H]3O[C@H]3C[C@](C)(N)C(O)[C@H](C)O3)Oc3ccc(cc3Cl)[C@H]2O)c2ccc(O)c(c2)-c2c(O)cc(O)cc21 (stereo partly specified),8,8,0.5,0.5,0.5,1,1,1
CCCCCCCCCCNC(=O)[C@H]1NC(=O)[C@H]2NC(=O)[C@H](NC(=O)[C@@H]3NC(=O)[C@H]4NC(=O)[C@@H](Cc5ccc(c(Cl)c5)Oc5cc3cc(c5O)Oc3ccc(cc3Cl)[C@H]2O)NC(=O)[C@H](N)c2ccc(O)c(c2)Oc2cc(O)cc4c2)c2ccc(O)c(c2)-c2c(O)cc(O)cc21,4,4,0.13,0.25,0.5,0.5,1,1
CC(=O)N[C@@H]1[C@H](O[C@@H]2c3ccc(c(Cl)c3)Oc3cc(cc(Oc4ccc(C[C@@H](N)CO)cc4Cl)c3O)[C@@H](N)C(=O)N[C@H]3C(=O)N[C@@H]2C(=O)N[C@H](C(=O)O)c2cc(O)cc(O[C@H]4O[C@H](CO)[C@@H](O)[C@@H](O)[C@@H]4O)c2-c2cc3ccc2O)O[C@@H](CO)[C@@H](O)[C@@H]1O,> 128,> 128,64,32,64,64,> 64,> 64
N[C@H]1C(=O)N[C@@H]2Cc3ccc(c(Cl)c3)Oc3cc4cc(c3O)Oc3ccc(cc3Cl)[C@@H](O)[C@@H]3NC(=O)[C@H](NC(=O)[C@@H]4NC(=O)[C@@H](NC2=O)c2cc(O)cc(c2)Oc2cc1ccc2O)c1ccc(O)c(c1)-c1c(O)cc(O)cc1[C@@H](C(=O)NCc1ccc(-c2ccc(Cl)cc2)cc1)NC3=O,4,8,0.13,0.25,0.25,0.13,1,1
C[C@@H]1O[C@@H](O[C@H]2[C@H](Oc3c4cc5cc3Oc3ccc(cc3Cl)[C@@H](O)[C@@H](N)C(=O)N[C@@H](CC(N)=O)C(=O)N[C@H]5C(=O)N[C@H]3C(=O)N[C@H](C(=O)N[C@H](C(=O)O)c5cc(O)cc(O)c5-c5cc3ccc5O)[C@H](O[C@H]3C[C@](C)(N)[C@@H](O)[C@H](C)O3)c3ccc(cc3)O4)O[C@H](CO)[C@@H](O)[C@@H]2O)C[C@](C)(N)[C@H]1O,> 128,> 128,16,16,16,16,64,64
CCCCCCCCCCNC(=O)[C@H]1NC(=O)[C@H]2NC(=O)[C@H](NC(=O)[C@@H]3NC(=O)[C@H](CC(N)=O)NC(=O)[C@H](N)[C@H](O)c4ccc(c(Cl)c4)Oc4cc3cc(c4O[C@@H]3O[C@H](CO)[C@@H](O)[C@H](O)[C@H]3O[C@H]3C[C@](C)(N)[C@@H](O)[C@H](C)O3)Oc3ccc(cc3)[C@H]2O[C@H]2C[C@](C)(N)[C@@H](O)[C@H](C)O2)c2ccc(O)c(c2)-c2c(O)cc(O)cc21,2,4,0.5,2,2,1,8,4
CN[C@H](CC(C)C)C(=O)N[C@H]1C(=O)N[C@@H](CC(N)=O)C(=O)N[C@H]2C(=O)N[C@H]3C(=O)N[C@H](C(=O)N[C@H](C(=O)NCc4ccc(-c5ccc(Cl)cc5)cc4)c4cc(O)cc(O)c4-c4cc3ccc4O)[C@H](O)c3ccc(cc3)Oc3cc2cc(c3O)Oc2ccc(cc2Cl)[C@H]1O,8,8,4,8,8,8,8,8
CCCCCCCCCCNC(=O)[C@H]1NC(=O)[C@H]2NC(=O)[C@H](NC(=O)[C@@H]3NC(=O)[C@H](CC(N)=O)NC(=O)[C@H](NC(=O)[C@@H](CC(C)C)NC)[C@H](O)c4ccc(c(Cl)c4)Oc4cc3cc(c4O[C@@H]3O[C@H](CO)[C@@H](O)[C@H](O)[C@H]3O[C@H]3C[C@](C)(N)[C@@H](O)[C@H](C)O3)Oc3ccc(cc3)[C@H]2O[C@H]2C[C@](C)(N)[C@@H](O)[C@H](C)O2)c2ccc(O)c(c2)-c2c(O)cc(O)cc21,2,4,0.13,0.5,1,0.13,4,4
NC(=O)C[C@@H]1NC(=O)[C@H](N)[C@H](O)c2ccc(c(Cl)c2)Oc2cc3cc(c2O)Oc2ccc(cc2)[C@@H](O)[C@@H]2NC(=O)[C@H](NC(=O)[C@@H]3NC1=O)c1ccc(O)c(c1)-c1c(O)cc(O)cc1[C@@H](C(=O)NCc1ccc(-c3ccc(Cl)cc3)cc1)NC2=O,64,64,32,32,64,64,64,64
CN[C@H](CC(C)C)C(=O)N[C@H]1C(=O)N[C@@H](CC(N)=O)C(=O)N[C@H]2C(=O)N[C@H]3C(=O)N[C@H](C(=O)N[C@H](C(=O)O)c4cc(O)cc(O)c4-c4cc3ccc4O)[C@H](O)c3ccc(cc3)Oc3cc2cc(c3O)Oc2ccc(cc2Cl)[C@H]1O [EREMOMYCIN AGLYCON],> 128,> 128,32,32,16,16,> 64,> 64
CN[C@H](CC(C)C)C(=O)N[C@H]1C(=O)N[C@@H](CC(N)=O)C(=O)N[C@H]2C(=O)N[C@H]3C(=O)N[C@H](C(=O)N[C@H](C(=O)O)c4cc(O)cc(O)c4-c4cc3ccc4O)[C@H](O[C@@H]3C[C@@](C)(N)[C@H](O)[C@@H](C)O3)c3ccc(cc3)Oc3cc2cc(c3O[C@H]2O[C@@H](CO)[C@H](O)[C@@H](O)[C@@H]2O[C@H]2C[C@](C)(N)[C@@H](O)[C@H](C)O2)Oc2ccc(cc2Cl)[C@H]1O [EREMOMYCIN],> 128,> 128,0.25,0.25,0.25,0.25,8,8
N[C@H]1C(=O)N[C@@H]2Cc3ccc(c(Cl)c3)Oc3cc4cc(c3O)Oc3ccc(cc3Cl)[C@@H](O)[C@@H]3NC(=O)[C@H](NC(=O)[C@@H]4NC(=O)[C@@H](NC2=O)c2cc(O)cc(c2)Oc2cc1ccc2O)c1ccc(O)c(c1)-c1c(O)cc(O)cc1[C@@H](C(=O)O)NC3=O [TEICOPLANIN AGLYCON],> 128,> 128,0.25,0.13,0.13,0.25,1,1
